Here are results for eight molecules from ChEMBL document CHEMBL4038305, “Benzoxaborole Antimalarial Agents. Part 5. Lead Optimization of Novel Amide Pyrazinyloxy Benzoxaboroles and Identification of a Preclinical Candidate” (J Med Chem, 2017).

Data set [1] deals with Salmonella typhimurium. As to the kind of experiment: Genotoxicity in Salmonella typhimurium TA98 assessed as number of revertants per plate at 1 ug/plate in absence of rat liver S9 fraction by Ames test (reference value: 14 +/- 6). It counts as toxicity. The settings on record: salmonella enterica subsp. enterica serovar typhimurium.
The test system of data set [2] is Plasmodium falciparum. As to the kind of experiment: Antimalarial activity against chloroquine-resistant Plasmodium falciparum W2 infected in human erythrocytes after 48 hrs by YOYO-1 dye based flow cytometric analysis. It counts as functional, cell-based. The note with it: W2, 48 h. The gist of the method:
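P. falciparum W2 cultures were exposed to the compound for 48 h, with artemisinin and chloroquine as reference controls. IC50 was taken from two independent replicates.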
Background: Flow cytometry measures light scatter and fluorescence of single cells or particles in a stream.

For data set [3], the system named is Plasmodium falciparum. As to the kind of experiment: Antimalarial activity against Plasmodium falciparum 3D7 0087/N9 infected in NOD/SCID IL2R gamma null mouse assessed as decrease in parasitemia at 1 to 100 mg/kg up to 7 days post infection. It counts as functional, organism-based. Summed up:
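The P. falciparum 3D70087/N9 strain grew in the peripheral blood of NODscidIL2Rγnull mice engrafted with human erythrocytes. Compounds were given orally once a day for four consecutive days.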

Data set [4] relates to Plasmodium falciparum. As to the kind of experiment: Antimalarial activity against intraerythrocytic stage of Plasmodium falciparum assessed as time required for maximal killing effect at 10 times IC50 preincubated for 24 hrs followed by [3H]-hypoxanthine addition measured after 24 hrs by scintillation counting method. It counts as functional. Summed up:
(§1)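 In vitro P. falciparum parasite reduction ratio assay run at 10×, 30× and 100× IC50. Derived parameters: lag phase (time to maximal killing), PRR (parasites killed per life cycle) and PCT99.9% (time to clear 99.9% of the initial parasite population).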

For data set [5], the system named is Plasmodium falciparum. As to the kind of experiment: Antimalarial activity against intraerythrocytic stage of Plasmodium falciparum assessed as parasite reduction ratio at 10 times IC50 preincubated for 24 hrs followed by [3H]-hypoxanthine addition measured after 24 hrs by scintillation counting method. It counts as functional. Summed up:
as §1

The subject of data set [6] is Plasmodium falciparum. Put plainly: Antimalarial activity against intraerythrocytic stage of Plasmodium falciparum assessed as time required to clear 99.9% of initial parasite population at 10 times IC50 preincubated for 24 hrs followed by [3H]-hypoxanthine addition measured after 24 hrs by scintillation counting method. It counts as functional. Summed up: as §1
Data set [7] deals with Escherichia coli. Put plainly: Genotoxicity in Escherichia coli WP2uvrA assessed as number of revertants per plate at 1000 ug/plate in absence of rat liver S9 fraction by Ames test (reference value: 45 +/- 9). It counts as toxicity. (The Ames test uses bacterial strains that need an amino acid and regain growth without it when mutated back.)
For the next data set, the system named is Plasmodium berghei. As to the kind of experiment: Antimalarial activity against Plasmodium berghei infected in Swiss Webster mouse assessed as mouse survival rate at 30 mg/kg administered once daily via oral gavage for 4 consecutive days beginning 1 hr after infection measured from day 4 to day 20 post infection relative to control. It counts as functional. The gist of the method: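 P. berghei-infected erythrocytes taken from a previously infected mouse were injected intraperitoneally. Oral dosing, once daily for 4 consecutive days, began 1 h after infection, in polyethylene glycol 300/propylene glycol/water (55/25/20 by weight). Chloroquine at 30 mg/kg was the positive control, with a vehicle-only group. Percent survival was recorded daily from day 4 to day 20.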

Data set [8] deals with Plasmodium falciparum. Put plainly: Antimalarial activity against Plasmodium falciparum 3D7 0087/N9 infected in NOD/SCID IL2R gamma null mouse assessed as decrease in parasitemia at 2.5 to 50 mg/kg up to 7 days post infection. It counts as functional, organism-based. The gist of the method: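 Human-erythrocyte-engrafted NODscidIL2Rγnull mice carrying P. falciparum Pf3D70087/N9 in peripheral blood; compound given orally once daily for four consecutive days.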

The test system of data set [9] is Plasmodium falciparum. As to the kind of experiment: Antimalarial activity against Plasmodium falciparum NF54 infected in human erythrocytes assessed as reduction in [3H]-hypoxanthine incorporation preincubated for 24 hrs followed by [3H]-hypoxanthine addition measured after 24 hrs by scintillation counting method. It counts as functional, cell-based.
Data set [10] has as its system Plasmodium falciparum. As to the kind of experiment: Antimalarial activity against Plasmodium falciparum K1 infected in human erythrocytes assessed as reduction in [3H]-hypoxanthine incorporation preincubated for 24 hrs followed by [3H]-hypoxanthine addition measured after 24 hrs by scintillation counting method. It counts as functional, cell-based.
The subject of data set [11] is Plasmodium falciparum. Put plainly: Antimalarial activity against Plasmodium falciparum T9/94 infected in human erythrocytes assessed as reduction in [3H]-hypoxanthine incorporation preincubated for 24 hrs followed by [3H]-hypoxanthine addition measured after 24 hrs by scintillation counting method. It counts as functional, cell-based.
The subject of data set [12] is Plasmodium falciparum. As to the kind of experiment: Antimalarial activity against Plasmodium falciparum HB3 infected in human erythrocytes assessed as reduction in [3H]-hypoxanthine incorporation preincubated for 24 hrs followed by [3H]-hypoxanthine addition measured after 24 hrs by scintillation counting method. It counts as functional, cell-based.
In data set [13] the test system is Plasmodium falciparum. Put plainly: Antimalarial activity against Plasmodium falciparum TM90C2A infected in human erythrocytes assessed as reduction in [3H]-hypoxanthine incorporation preincubated for 24 hrs followed by [3H]-hypoxanthine addition measured after 24 hrs by scintillation counting method. It counts as functional, cell-based.
Data set [14] relates to Plasmodium falciparum. As to the kind of experiment: Antimalarial activity against Plasmodium falciparum TM90C2B infected in human erythrocytes assessed as reduction in [3H]-hypoxanthine incorporation preincubated for 24 hrs followed by [3H]-hypoxanthine addition measured after 24 hrs by scintillation counting method. It counts as functional, cell-based.
Data set [15] has as its system Plasmodium falciparum. Put plainly: Antimalarial activity against Plasmodium falciparum Dd2 infected in human erythrocytes assessed as reduction in [3H]-hypoxanthine incorporation preincubated for 24 hrs followed by [3H]-hypoxanthine addition measured after 24 hrs by scintillation counting method. It counts as functional, cell-based.
Data set [16] relates to Plasmodium falciparum. As to the kind of experiment: Antimalarial activity against Plasmodium falciparum V1/S infected in human erythrocytes assessed as reduction in [3H]-hypoxanthine incorporation preincubated for 24 hrs followed by [3H]-hypoxanthine addition measured after 24 hrs by scintillation counting method. It counts as functional, cell-based.
Data set [17] deals with Salmonella typhimurium. As to the kind of experiment: Genotoxicity in Salmonella typhimurium TA98 assessed as number of rrevertants per plate at 2 ug/plate in presence of rat liver S9 fraction by Ames test (reference value: 19 +/- 8). It counts as toxicity. The settings on record: salmonella enterica subsp. enterica serovar typhimurium.
Data set [18] has as its system Salmonella typhimurium. Put plainly: Genotoxicity in Salmonella typhimurium TA100 assessed as number of revertants per plate at 2 ug/plate in presence of rat liver S9 fraction by Ames test (reference value: 141 +/- 1). It counts as toxicity. The note with it: salmonella enterica subsp. enterica serovar typhimurium. Summed up: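 TA100 positive control under S9 activation: 2-aminoanthracene at 2.0 μg/plate, plate incorporation, average revertants per plate.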

In data set [19] the test system is Salmonella typhimurium. As to the kind of experiment: Genotoxicity in Salmonella typhimurium TA1535 assessed as number of revertants per plate at 2 ug/plate in presence of rat liver S9 fraction by Ames test (reference value: 10). The settings on record: salmonella enterica subsp. enterica serovar typhimurium. It counts as toxicity.
Data set [20] deals with Salmonella typhimurium. As to the kind of experiment: Genotoxicity in Salmonella typhimurium TA1537 assessed as number of revertants per plate at 2 ug/plate in presence of rat liver S9 fraction by Ames test (reference value: 11 +/- 4). It counts as toxicity. The settings on record: salmonella enterica subsp. enterica serovar typhimurium.
For data set [21], the system named is Escherichia coli. As to the kind of experiment: Genotoxicity in Escherichia coli WP2uvrA assessed as number of revertants per plate at 15 ug/plate in presence of rat liver S9 fraction by Ames test (reference value: 42 +/- 6). It counts as toxicity.
Data set [22] concerns Salmonella typhimurium. Put plainly: Genotoxicity in Salmonella typhimurium TA1537 assessed as number of revertants per plate at 75 ug/plate in absence of rat liver S9 fraction by Ames test (reference value: 19 +/- 9). It counts as toxicity. The settings on record: salmonella enterica subsp. enterica serovar typhimurium.

Active and inactive are the calls of the source. The rule behind the calls is not given here.

Regarding `O=[N+]([O-])c1ccc2c(c1)Cc1ccccc1-2` [2-NITROFLUORENE], the Activity in the data set with Salmonella typhimurium [1] is given as 162.
What is called IC50 is the concentration that gives 50% inhibition. Take `C[C@@H]1CC[C@H]2[C@@H](C)C(=O)O[C@@H]3O[C@@]4(C)CC[C@@H]1[C@]32OO4` [ARTEMISININ]: it took 6 nM to reach half-maximal inhibition in the data set on Plasmodium falciparum [2] (IC50). Also, the outcome with Plasmodium falciparum [3] was Active. For the same molecule, the Time in the data set with Plasmodium falciparum [4] turned out to be 0 h. In addition, the “log(ratio)” value with Plasmodium falciparum [5] is recorded as >4.8. For the same molecule, in the data set with Plasmodium falciparum [6], the T99.9% was <24 h.
As to `COS(C)(=O)=O` [METHANESULFONIC ACID METHYL ESTER], the Activity with Escherichia coli [7] was 357.
In the case of `CCN(CC)CCCC(C)Nc1ccnc2cc(Cl)ccc12` (stereo not given) [CHLOROQUINE], the survival at 30 mg/kg with Plasmodium berghei turned out to be 100%. For the same molecule, the result in the data set on Plasmodium falciparum [8] was Active. In the data set on Plasmodium falciparum [4], the Time was 0 h. The T99.9% in the data set with Plasmodium falciparum [6] turned out to be 34 h.
`CCc1nc(N)nc(N)c1-c1ccc(Cl)cc1` [PYRIMETHAMINE]: the IC50 is 45 nM with Plasmodium falciparum [9]; > 20000 nM with Plasmodium falciparum [10]; 38 nM with Plasmodium falciparum [11]; 3380 nM in the data set on Plasmodium falciparum [12]; > 20000 nM with Plasmodium falciparum [13]; > 20000 nM with Plasmodium falciparum [14]. Further, the IC50 in the data set with Plasmodium falciparum [15] and in the data set on Plasmodium falciparum [16] was > 20000 nM each time. Further, the Time in the data set with Plasmodium falciparum [4] came to 24 h. Besides, the “log(ratio)” value with Plasmodium falciparum [5] was found to be 2.9. Moreover, the T99.9% in the data set on Plasmodium falciparum [6] amounted to 61 h.
In the case of `O=C1C(O)=C([C@H]2CC[C@H](c3ccc(Cl)cc3)CC2)C(=O)c2ccccc21` [ATOVAQUONE], the IC50 is 1 nM with Plasmodium falciparum [9], 0.7 nM in the data set with Plasmodium falciparum [10], > 35 nM with Plasmodium falciparum [14] and 2 nM in the data set on Plasmodium falciparum [15]. The Time in the data set on Plasmodium falciparum [4] worked out at 48 h. Also, the “log(ratio)” value in the data set with Plasmodium falciparum [5] is on record as 2.9. Further, in the data set on Plasmodium falciparum [6], the T99.9% stood at 81 h.
Consider `Nc1ccc2cc3ccccc3cc2c1` [2-AMINOANTHRACENE], for which the Activity came out at 524 with Salmonella typhimurium [17]; 550 in the data set on Salmonella typhimurium [18]; 163 in the data set on Salmonella typhimurium [19]; 82 with Salmonella typhimurium [20]; 311 with Escherichia coli [21].
In the case of `Nc1c2ccccc2nc2ccccc12` [AMINACRINE], the Activity in the data set on Salmonella typhimurium [22] came to 430.
